Data taken from ChEMBL document CHEMBL3232844, “Synthesis and structure activity relationships of schweinfurthin indoles” (2014).

How the values were obtained:
Format in all cases: functional
[1] = system: HL-60(TB); assay: Cytotoxicity against human HL-60(TB) cells
Outline: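 Tested within the NCI 60-cell-line screen, with GI50 as the read-out. Values are the average of two independent experiments. The lowest concentration tested was 10 nM.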

[2] = system: SK-MEL-5; assay: Cytotoxicity against human SK-MEL-5 cells
Outline: (§1)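 Tested in a 60-cell-line human tumor panel screen; the read-out is growth inhibition, reported as GI50 for each cell line.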

[3] = system: TK-10; assay: Cytotoxicity against human TK10 cells
Outline: (§2)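 Cell line run as part of the 60-cell-line screening panel; growth inhibition was reported as a GI50 for each line.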

[4] = system: IGROV-1; assay: Cytotoxicity against human IGROV1 cells; outline: as §1
[5] = Cytotoxicity against human HCT15 cells; outline: as §1
[6] = system: U-251; assay: Cytotoxicity against human U251 cells; outline: as §2
[7] = Cytotoxicity against human OVCAR4 cells; outline: as §1
[8] = system: CAKI-1; assay: Cytotoxicity against human Caki1 cells; outline: as §1
[9] = system: COLO 205; assay: Cytotoxicity against human COLO205 cells; outline: as §1
[10] = system: HT-29; assay: Cytotoxicity against human HT-29 cells; outline: as §1
[11] = system: MDA-MB-231; assay: Cytotoxicity against human MDA-MB-231 cells; outline: as §1
[12] = system: BT-549; assay: Cytotoxicity against human BT549 cells; outline: as §1
[13] = system: LOX IMVI; assay: Cytotoxicity against human LOXIMVI cells; outline: as §1
[14] = Cytotoxicity against human UACC257 cells; outline: as §2
[15] = system: KM12; assay: Cytotoxicity against human KM12 cells; outline: as §1
[16] = system: HCC 2998; assay: Cytotoxicity against human HCC2998 cells; outline: as §1
[17] = system: NCI-H460; assay: Cytotoxicity against human NCI-H460 cells; outline: as §1
[18] = system: 786-0; assay: Cytotoxicity against human 786-0 cells; outline: as §1
[19] = system: HOP-62; assay: Cytotoxicity against human HOP62 cells; outline: as §1
[20] = system: PC-3; assay: Cytotoxicity against human PC3 cells; outline: as §1
[21] = system: A549; assay: Cytotoxicity against human A549 cells; outline: as §1
[22] = system: MCF7; assay: Cytotoxicity against human MCF7 cells; outline: as §1
[23] = system: A498; assay: Cytotoxicity against human A498 cells; outline: as §1
[24] = system: CCRF-CEM; assay: Cytotoxicity against human CCRF-CEM cells
[25] = system: SN12C; assay: Cytotoxicity against human SN12C cells; outline: as §1
[26] = Cytotoxicity against human UACC62 cells; outline: as §2
[27] = system: ACHN; assay: Cytotoxicity against human ACHN cells; outline: as §1
[28] = system: SR; assay: Cytotoxicity against human SR cells; outline: as §2
[29] = system: HCT-116; assay: Cytotoxicity against human HCT116 cells; outline: as §1
[30] = system: DU-145; assay: Cytotoxicity against human DU145 cells; outline: as §1
[31] = system: MOLT-4; assay: Cytotoxicity against human MOLT4 cells; outline: as §1
[32] = system: SF-268; assay: Cytotoxicity against human SF268 cells; outline: as §1
[33] = system: SK-MEL-2; assay: Cytotoxicity against human SK-MEL-2 cells; outline: as §1
[34] = system: T47D; assay: Cytotoxicity against human T47D cells; outline: as §2
[35] = system: SF-295; assay: Cytotoxicity against human SF295 cells; outline: as §1
[36] = Cytotoxicity against human NCI-ADR-RES cells; outline: as §1
[37] = Cytotoxicity against human OVCAR5 cells; outline: as §1
[38] = system: SF-539; assay: Cytotoxicity against human SF539 cells; outline: as §1
[39] = system: MDA-MB-435; assay: Cytotoxicity against human MDA-MB-435 cells; outline: as §1
[40] = system: NCI-H322M; assay: Cytotoxicity against human NCI-H322M cells; outline: as §1
[41] = system: SK-OV-3; assay: Cytotoxicity against human SKOV3 cells; outline: as §1
[42] = system: SNB-75; assay: Cytotoxicity against human SNB75 cells; outline: as §2
[43] = system: SNB-19; assay: Cytotoxicity against human SNB19 cells; outline: as §1
[44] = read-out: pLC50 (the source's name) (converted)

COc1cc(/C=C/c2cc(OC)c3c(CC=C(C)C)c[nH]c3c2)cc2c1O[C@]1(C)CC[C@@H](O)C(C)(C)[C@H]1C2
GI50 [1]: 191 nM | CC50 [1, 44]: 85100 nM | TGI ([1]; read-out: pTGI (converted)): 2450 nM | GI50 [2]: 263 nM | CC50 [2, 44]: 1480 nM | TGI ([2]; read-out: pTGI (converted)): 676 nM | GI50 [3]: 2750 nM | LC50 [3]: 66100 nM | TGI ([3]; read-out: pTGI (converted)): 17400 nM | GI50 [4]: 1660 nM | CC50 [4, 44]: > 100000 nM | TGI ([4]; read-out: pTGI (converted)): 41700 nM | GI50 ([5]; HCT-15): 174 nM | CC50 ([5]; HCT-15, read-out: pLC50 (the source's name) (converted)): 6170 nM | TGI ([5]; HCT-15, read-out: pTGI (converted)): 1350 nM | GI50 [6]: 75.9 nM | CC50 [6, 44]: 12900 nM | TGI ([6]; read-out: pTGI (converted)): 2290 nM | GI50 ([7]; OVCAR-4): 2450 nM | CC50 ([7]; OVCAR-4, read-out: pLC50 (the source's name) (converted)): > 100000 nM | TGI ([7]; OVCAR-4, read-out: pTGI (converted)): 33100 nM | GI50 [8]: 347 nM | LC50 [8]: 53700 nM | TGI ([8]; read-out: pTGI (converted)): 2190 nM | GI50 [9]: 219 nM | CC50 [9, 44]: 1550 nM | TGI ([9]; read-out: pTGI (converted)): 479 nM | GI50 [10]: 107 nM | CC50 [10, 44]: 2820 nM | TGI ([10]; read-out: pTGI (converted)): 708 nM | GI50 [11]: 269 nM | LC50 [11]: 30900 nM | TGI ([11]; read-out: pTGI (converted)): 2400 nM | GI50 [12]: 355 nM | CC50 [12, 44]: 67600 nM | TGI ([12]; read-out: pTGI (converted)): 15500 nM | GI50 [13]: 295 nM | CC50 [13, 44]: 4470 nM | TGI ([13]; read-out: pTGI (converted)): 1290 nM | GI50 ([14]; UACC-257): 2090 nM | CC50 ([14]; UACC-257, read-out: pLC50 (the source's name) (converted)): 49000 nM | TGI ([14]; UACC-257, read-out: pTGI (converted)): 12900 nM | GI50 [15]: 355 nM | CC50 [15, 44]: 7940 nM | TGI ([15]; read-out: pTGI (converted)): 1700 nM | GI50 [16]: 2510 nM | CC50 [16, 44]: 53700 nM | TGI ([16]; read-out: pTGI (converted)): 15800 nM | GI50 [17]: 372 nM | CC50 [17, 44]: 17000 nM | TGI ([17]; read-out: pTGI (converted)): 2190 nM | GI50 [18]: 50.1 nM | LC50 (concentration killing 50% of cells) [18]: 891 nM | TGI ([18]; read-out: pTGI (converted)): 302 nM | GI50 [19]: 87.1 nM | CC50 [19, 44]: 2340 nM | TGI ([19]; read-out: pTGI (converted)): 479 nM | GI50 [20]: 240 nM | LC50 [20]: > 100000 nM | TGI ([20]; read-out: pTGI (converted)): 17400 nM | GI50 [21]: 525 nM | CC50 [21, 44]: 50100 nM | TGI ([21]; read-out: pTGI (converted)): 12900 nM | GI50 [22]: 398 nM | LC50 [22]: 19100 nM | TGI ([22]; read-out: pTGI (converted)): 3720 nM | GI50 [23]: 138 nM | CC50 [23, 44]: 5250 nM | TGI ([23]; read-out: pTGI (converted)): 603 nM | GI50 [24]: 209 nM | CC50 [24, 44]: > 100000 nM | TGI ([24]; read-out: pTGI (converted)): 851 nM | GI50 [25]: 2510 nM | LC50 [25]: 52500 nM | TGI ([25]; read-out: pTGI (converted)): 19100 nM | GI50 ([26]; UACC-62): 229 nM | CC50 ([26]; UACC-62, read-out: pLC50 (the source's name) (converted)): 9120 nM | TGI ([26]; UACC-62, read-out: pTGI (converted)): 661 nM | GI50 [27]: 1260 nM | LC50 (concentration killing 50% of cells) [27]: 49000 nM | TGI ([27]; read-out: pTGI (converted)): 15100 nM | GI50 [28]: 324 nM | CC50 [28, 44]: > 100000 nM | TGI ([28]; read-out: pTGI (converted)): 5500 nM | GI50 [29]: 417 nM | CC50 [29, 44]: 57500 nM | TGI ([29]; read-out: pTGI (converted)): 12600 nM | GI50 [30]: 2040 nM | LC50 (50% lethal concentration) [30]: 46800 nM | TGI ([30]; read-out: pTGI (converted)): 15100 nM | GI50 [31]: 155 nM | CC50 [31, 44]: > 100000 nM | TGI ([31]; read-out: pTGI (converted)): 661 nM | GI50 [32]: 1120 nM | CC50 [32, 44]: 91200 nM | TGI ([32]; read-out: pTGI (converted)): 14500 nM | GI50 [33]: 331 nM | CC50 [33, 44]: 11000 nM | TGI ([33]; read-out: pTGI (converted)): 1580 nM | GI50 [34]: 1740 nM | CC50 [34, 44]: > 100000 nM | TGI ([34]; read-out: pTGI (converted)): 17000 nM | GI50 ([35]; read-out: GI50): 48 nM | GI50 ([35]; read-out: pGI50 (converted)): 47.9 nM | CC50 [35, 44]: 871 nM | TGI ([35]; read-out: pTGI (converted)): 219 nM | GI50 [36]: 2880 nM | CC50 [36, 44]: > 100000 nM | TGI ([36]; read-out: pTGI (converted)): 28800 nM | GI50 ([37]; OVCAR-5): 1550 nM | CC50 ([37]; OVCAR-5, read-out: pLC50 (the source's name) (converted)): 51300 nM | TGI ([37]; OVCAR-5, read-out: pTGI (converted)): 7240 nM | GI50 [38]: 50.1 nM | CC50 [38, 44]: 2510 nM | TGI ([38]; read-out: pTGI (converted)): 309 nM | GI50 [39]: 646 nM | CC50 [39, 44]: 74100 nM | TGI ([39]; read-out: pTGI (converted)): 9120 nM | GI50 [40]: 6310 nM | CC50 [40, 44]: > 100000 nM | TGI ([40]; read-out: pTGI (converted)): 39800 nM | GI50 [41]: 776 nM | LC50 [41]: 67600 nM | TGI ([41]; read-out: pTGI (converted)): 7240 nM | GI50 [42]: 89.1 nM | CC50 [42, 44]: 75900 nM | TGI ([42]; read-out: pTGI (converted)): 2690 nM | GI50 [43]: 398 nM | CC50 [43, 44]: 28200 nM | TGI ([43]; read-out: pTGI (converted)): 4170 nM
